Measurements from ChEMBL document CHEMBL1134538, “Peptide folding induces high and selective affinity of a linear and small beta-peptide to the human somatostatin receptor 4” (J Med Chem, 2001).
Positions of bridges follow the written chain, without caps; N, C: chain ends. Non-standard residues stand in square brackets, D forms with d. Residues, ends and D or L forms follow the SMILES beside them. *: point of attachment. Threoninol(2S,3R) = C[C@@H](O)[C@H](CO)N*

Tests used:
Format in all cases: cell-based
[1] = molecular target: Somatostatin receptor type 1 (Homo sapiens) (UniProt P30872); experiment: Binding assay at human somatostatin receptor 1 (hsst1) expressed in CCL-39 cells using LTT-CST-14-(Tyr10) as radioligand.
Summary of the method: (§1)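 Chinese hamster lung fibroblast CCL39 cells stably expressing each hsst receptor; crude membrane homogenates in 10 mM HEPES pH 7.5, 0.5% BSA, 5 mM MgCl2, 5 mg/mL bacitracin. Competition against 25-50 pM [125I][Tyr10]CST14; 1 µM SRIF14 defines nonspecific binding. Vacuum filtration, bound radioactivity counted. Triplicate curves fitted by nonlinear regression; pKD reported.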

[2] = molecular target: Somatostatin receptor type 3 (Homo sapiens) (UniProt P32745); experiment: Binding assay at human somatostatin receptor 3 (hsst3) expressed in CCL-39 cells using LTT-CST-14-(Tyr10) as radioligand.; summary of the method: as §1
[3] = molecular target: Somatostatin receptor type 2 (Homo sapiens) (UniProt P30874); experiment: Binding assay at human somatostatin receptor 2 (hsst2) expressed in CCL-39 cells using LTT-CST-14-(Tyr10) as radioligand.
Summary of the method: (§2)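 Chinese hamster lung fibroblast CCL39 cells stably expressing each hsst receptor; crude membrane homogenates in 10 mM HEPES pH 7.5, 0.5% BSA, 5 mM MgCl2, 5 mg/mL bacitracin. Vacuum filtration, bound radioactivity counted. Triplicate curves fitted by nonlinear regression; pKD reported.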

[4] = molecular target: Somatostatin receptor type 4 (Homo sapiens) (UniProt P31391); experiment: Binding assay at human somatostatin receptor 4 (hsst4) expressed in CCL-39 cells using LTT-CST-14-(Tyr10) as radioligand.; summary of the method: as §2
[5] = molecular target: Somatostatin receptor type 5 (Homo sapiens) (UniProt P35346); experiment: Binding assay at human somatostatin receptor 5 (hsst5) expressed in CCL-39 cells using LTT-CST-14-(Tyr10) as radioligand.; summary of the method: as §2
Sequence of Somatostatin receptor type 5 (Homo sapiens) (P35346 whole entry): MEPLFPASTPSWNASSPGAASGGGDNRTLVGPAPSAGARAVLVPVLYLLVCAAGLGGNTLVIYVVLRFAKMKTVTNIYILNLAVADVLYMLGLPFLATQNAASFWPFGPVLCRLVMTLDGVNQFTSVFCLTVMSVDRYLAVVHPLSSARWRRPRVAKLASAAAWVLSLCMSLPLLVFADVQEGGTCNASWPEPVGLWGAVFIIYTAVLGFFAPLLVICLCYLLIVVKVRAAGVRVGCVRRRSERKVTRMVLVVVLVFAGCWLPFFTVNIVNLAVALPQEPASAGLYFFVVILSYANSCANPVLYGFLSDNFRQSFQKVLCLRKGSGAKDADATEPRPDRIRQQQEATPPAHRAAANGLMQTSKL

Sequence of Somatostatin receptor type 1 (Homo sapiens) (P30872 whole entry): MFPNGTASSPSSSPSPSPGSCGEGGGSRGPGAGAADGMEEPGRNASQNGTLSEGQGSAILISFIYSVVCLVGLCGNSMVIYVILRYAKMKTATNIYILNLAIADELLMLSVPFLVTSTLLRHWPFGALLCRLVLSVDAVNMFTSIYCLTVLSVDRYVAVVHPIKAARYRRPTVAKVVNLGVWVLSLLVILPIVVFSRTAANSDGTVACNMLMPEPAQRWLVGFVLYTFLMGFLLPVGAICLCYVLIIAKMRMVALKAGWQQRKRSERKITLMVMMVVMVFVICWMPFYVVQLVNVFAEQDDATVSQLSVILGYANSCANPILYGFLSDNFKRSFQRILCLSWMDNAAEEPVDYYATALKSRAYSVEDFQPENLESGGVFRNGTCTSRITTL
Sequence of Somatostatin receptor type 3 (Homo sapiens) (P32745 whole entry): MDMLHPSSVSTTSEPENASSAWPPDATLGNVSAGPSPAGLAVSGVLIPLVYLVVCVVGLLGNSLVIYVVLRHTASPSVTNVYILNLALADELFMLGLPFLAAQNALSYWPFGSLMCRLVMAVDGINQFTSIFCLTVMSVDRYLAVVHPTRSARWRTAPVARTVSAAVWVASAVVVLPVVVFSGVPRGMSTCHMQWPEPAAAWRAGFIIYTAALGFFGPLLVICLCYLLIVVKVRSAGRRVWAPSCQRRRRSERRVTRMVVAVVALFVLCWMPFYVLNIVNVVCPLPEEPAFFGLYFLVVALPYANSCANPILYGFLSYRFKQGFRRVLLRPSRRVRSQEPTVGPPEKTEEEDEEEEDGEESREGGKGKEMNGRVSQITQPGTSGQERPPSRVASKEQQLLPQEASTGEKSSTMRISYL
Sequence of Somatostatin receptor type 2 (Homo sapiens) (P30874 whole entry): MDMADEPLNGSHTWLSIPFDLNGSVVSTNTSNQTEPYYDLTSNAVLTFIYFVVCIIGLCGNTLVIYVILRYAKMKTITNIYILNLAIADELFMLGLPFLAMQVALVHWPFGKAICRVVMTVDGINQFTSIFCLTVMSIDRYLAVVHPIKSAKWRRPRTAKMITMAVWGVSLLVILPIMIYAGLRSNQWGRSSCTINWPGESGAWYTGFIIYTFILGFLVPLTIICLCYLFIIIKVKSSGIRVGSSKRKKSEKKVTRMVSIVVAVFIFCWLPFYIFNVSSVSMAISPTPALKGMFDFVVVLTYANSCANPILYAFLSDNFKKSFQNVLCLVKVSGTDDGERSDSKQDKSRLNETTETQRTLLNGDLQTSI
Sequence of Somatostatin receptor type 4 (Homo sapiens) (P31391 whole entry): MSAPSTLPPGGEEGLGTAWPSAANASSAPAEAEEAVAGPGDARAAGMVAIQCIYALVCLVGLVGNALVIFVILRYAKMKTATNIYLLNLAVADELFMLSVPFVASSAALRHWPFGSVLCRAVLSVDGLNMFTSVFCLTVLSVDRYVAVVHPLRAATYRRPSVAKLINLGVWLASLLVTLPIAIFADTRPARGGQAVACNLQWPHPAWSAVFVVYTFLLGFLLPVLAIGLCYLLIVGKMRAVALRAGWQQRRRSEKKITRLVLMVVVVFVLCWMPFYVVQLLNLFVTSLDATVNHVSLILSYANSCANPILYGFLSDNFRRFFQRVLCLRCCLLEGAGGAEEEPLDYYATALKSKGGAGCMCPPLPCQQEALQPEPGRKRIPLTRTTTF

Compound | pKD [1] | pKD [2] | pKD [3] | pKD [4] | pKD [5]
CC(=O)N[C@H](CC(=O)N[C@@H](CCCCN)CC(=O)N[C@H](CC(=O)N[C@H](CC(N)=O)Cc1ccccc1)Cc1c[nH]c2ccccc12)[C@@H](C)O | < 4 | < 5 | < 4 | < 4 | < 4
CC(=O)N[C@H](CC(=O)NC[C@H](CCCCN)C(=O)N[C@H](CC(=O)N[C@H](CC(N)=O)Cc1ccccc1)Cc1c[nH]c2ccccc12)[C@@H](C)O | 4.88 | < 5 | < 5 | 7.08 | < 5
C[C@@H](O)[C@H](CO)NC(=O)[C@@H]1CSSC[C@H](NC(=O)[C@H](N)Cc2ccccc2)C(=O)N[C@@H](Cc2ccccc2)C(=O)N[C@H](Cc2c[nH]c3ccccc23)C(=O)N[C@@H](CCCCN)C(=O)N[C@@H]([C@@H](C)O)C(=O)N1 (H-[dF]CF[dW]KTC-{Threoninol(2S,3R)}; disulfide 2-7) | – | 8.6 | – | – | –
CC(=O)N[C@H](C(=O)N[C@@H](CCCCN)C(=O)N[C@@H](Cc1c[nH]c2ccccc12)C(=O)N[C@@H](Cc1ccccc1)C(N)=O)[C@@H](C)O (Ac-TKWF-NH2) | < 4 | < 5 | < 4 | < 5 | < 4
